Results: ChEMBL document CHEMBL3227917, “Structure-activity relationships of dimeric Catharanthus alkaloids. 2. Experimental antitumor activities of N-substituted deacetylvinblastine amide (vindesine) sulfates” (J Med Chem, 1979)

Experiments:
[1] = test system: Mus musculus; test: Toxicity in AKR mouse allografted with mouse Ridgway osteogenic sarcoma assessed as lethality at 0.40 mg/kg, ip administered daily for 8 to 10 days compound treatment commenced 8 days after tumor implantation; type: organism-based; set-up: dose 0.4 mg/kg, route intraperitoneal; details: in vivo, 0.4 mg/kg
Summary of the method: (§1)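 Tumor-bearing mice given sulfate salts ip daily for 8–10 days; values are the average of one or more tests. Toxic means lethal to ≥5 of 10 animals per group.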

[2] = test system: Mus musculus; test: Toxicity in C3H mouse allografted with mouse Gardner lymphosarcoma assessed as lethality at 0.40 mg/kg, ip administered daily for 8 to 10 days; type: organism-based; set-up: dose 0.4 mg/kg, route intraperitoneal; details: in vivo, 0.4 mg/kg; summary of the method: as §1
[3] = Antitumor activity against mouse Gardner lymphosarcoma allografted in C3H mouse assessed as tumor growth inhibition at 0.20 mg/kg, ip administered daily for 8 to 10 days; type: functional; details: route intraperitoneal, read-out: TGI
Summary of the method: (§2)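 Gardner lymphosarcoma in C3H mice; sulfate salts unless noted, given ip daily for 8–10 days, treatment starting 8 days after tumor implantation. Tumor growth inhibition scored as –, 0–25%; +, 26–50%; ++, 51–75%; +++, 76–100%; T, lethal to ≥5 of 10 animals per group. Average of one or more tests.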

[4] = Antitumor activity against mouse Gardner lymphosarcoma allografted in C3H mouse assessed as tumor growth inhibition at 0.10 mg/kg, ip administered daily for 8 to 10 days; type: functional; details: route intraperitoneal, read-out: TGI; summary of the method: as §2
[5] = test system: Mus musculus; test: Toxicity in AKR mouse allografted with mouse Ridgway osteogenic sarcoma assessed as lethality at 0.20 mg/kg, ip administered daily for 8 to 10 days compound treatment commenced 8 days after tumor implantation; type: organism-based; set-up: dose 0.2 mg/kg, route intraperitoneal; details: in vivo, 0.2 mg/kg; summary of the method: as §1
[6] = Antitumor activity against mouse Ridgway osteogenic sarcoma allografted in AKR mouse assessed as tumor growth inhibition at 0.10 mg/kg, ip administered daily for 8 to 10 days compound treatment commenced 8 days after tumor implantation; type: functional; details: route intraperitoneal, read-out: TGI
[7] = test system: Mus musculus; test: Toxicity in C3H mouse allografted with mouse Gardner lymphosarcoma assessed as lethality at 0.20 mg/kg, ip administered daily for 8 to 10 days; type: organism-based; set-up: dose 0.2 mg/kg, route intraperitoneal; details: in vivo, 0.2 mg/kg; summary of the method: as §1
[8] = Antitumor activity against mouse Ridgway osteogenic sarcoma allografted in AKR mouse assessed as tumor growth inhibition at 0.05 mg/kg, ip administered daily for 8 to 10 days compound treatment commenced 8 days after tumor implantation; type: functional; details: route intraperitoneal, read-out: TGI
[9] = Antitumor activity against mouse Ridgway osteogenic sarcoma allografted in AKR mouse assessed as tumor growth inhibition at 0.20 mg/kg, ip administered daily for 8 to 10 days compound treatment commenced 8 days after tumor implantation; type: functional; details: route intraperitoneal, read-out: TGI
[10] = Antitumor activity against mouse Ridgway osteogenic sarcoma allografted in AKR mouse assessed as tumor growth inhibition at 0.40 mg/kg, ip administered daily for 8 to 10 days compound treatment commenced 8 days after tumor implantation; type: functional; details: route intraperitoneal, read-out: TGI
[11] = Antitumor activity against mouse Gardner lymphosarcoma allografted in C3H mouse assessed as tumor growth inhibition at 0.40 mg/kg, ip administered daily for 8 to 10 days; type: functional; details: route intraperitoneal, read-out: TGI; summary of the method: as §2
[12] = Antitumor activity against mouse Gardner lymphosarcoma allografted in C3H mouse assessed as tumor growth inhibition at 0.30 mg/kg, ip administered daily for 8 to 10 days; type: functional; details: route intraperitoneal, read-out: TGI; summary of the method: as §2
[13] = test system: Mus musculus; test: Toxicity in C3H mouse allografted with mouse Gardner lymphosarcoma assessed as lethality at 0.30 mg/kg, ip administered daily for 8 to 10 days; type: organism-based; set-up: dose 0.3 mg/kg, route intraperitoneal; details: in vivo, 0.3 mg/kg; summary of the method: as §1
[14] = Antitumor activity against mouse Ridgway osteogenic sarcoma allografted in AKR mouse assessed as tumor growth inhibition at 0.30 mg/kg, ip administered daily for 8 to 10 days compound treatment commenced 8 days after tumor implantation; type: functional; details: route intraperitoneal, read-out: TGI
[15] = Dissociation constant, pKa of the compound; type: physicochemical
Summary of the method: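 Electrometric titration in 66% aqueous DMF.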

| pKa [15] | Structure (SMILES) | Activity [1] | Activity [2] | inhibition in vivo at 0.2 mg/kg [3] [%] | inhibition in vivo at 0.1 mg/kg [4] [%] | Activity [5] | inhibition in vivo at 0.1 mg/kg [6] [%] | Activity [7] | inhibition in vivo at 0.05 mg/kg [8] [%] | inhibition in vivo at 0.2 mg/kg [9] [%] | inhibition in vivo at 0.4 mg/kg [10] [%] | inhibition in vivo at 0.4 mg/kg [11] [%] | inhibition in vivo at 0.3 mg/kg [12] [%] | Activity [13] | inhibition in vivo at 0.3 mg/kg [14] [%] |
| --- | --- | --- | --- | --- | --- | --- | --- | --- | --- | --- | --- | --- | --- | --- | --- |
|  | CCNC(=O)[C@@]1(O)[C@H](O)[C@]2(CC)C=CCN3CC[C@@]4(c5cc([C@@]6(C(=O)OC)C[C@@H]7CN(CCc8c6[nH]c6ccccc86)C[C@](O)(CC)C7)c(OC)cc5N(C)[C@@H]14)[C@@H]32.O=S(=O)(O)O | Toxic | Toxic | 76 | 0 | Toxic | 0 |  |  |  |  |  |  |  |  |
|  | CC[C@]1(O)C[C@H]2CN(CCc3c([nH]c4ccccc34)[C@@](C(=O)OC)(c3cc4c(cc3OC)N(C)[C@H]3[C@@](O)(C(=O)NC(C)C)[C@H](O)[C@]5(CC)C=CCN6CC[C@]43[C@@H]65)C2)C1.O=S(=O)(O)O | Toxic | Toxic |  | 0 | Toxic | 76 | Toxic | 0 |  |  |  |  |  |  |
|  | CC[C@]1(O)C[C@H]2CN(CCc3c([nH]c4ccccc34)[C@@](C(=O)OC)(c3cc4c(cc3OC)N(C)[C@H]3[C@@](O)(C(=O)NCc5ccccc5)[C@H](O)[C@]5(CC)C=CCN6CC[C@]43[C@@H]65)C2)C1 |  |  | 26 |  |  | 0 |  |  | 0 | 76 | 0 | 0 |  |  |
|  | CC[C@]1(O)C[C@H]2CN(CCc3c([nH]c4ccccc34)[C@@](C(=O)OC)(c3cc4c(cc3OC)N(C)[C@H]3[C@@](O)(C(=O)N(C)C)[C@H](O)[C@]5(CC)C=CCN6CC[C@]43[C@@H]65)C2)C1.O=S(=O)(O)O | Toxic | Toxic | 26 |  | Toxic | 0 |  |  |  |  |  |  | Toxic |  |
| 9.48 | CC[C@]1(O)C[C@H]2CN(CCc3c([nH]c4ccccc34)[C@@](C(=O)OC)(c3cc4c(cc3OC)N(C)[C@H]3[C@@](O)(C(=O)NCCN)[C@H](O)[C@]5(CC)C=CCN6CC[C@]43[C@@H]65)C2)C1 |  |  | 0 |  |  | 0 |  |  |  |  | 0 |  |  | 0 |
| 8.5 | CC[C@]1(O)C[C@H]2CN(CCc3c([nH]c4ccccc34)[C@@](C(=O)OC)(c3cc4c(cc3OC)N(C)[C@H]3[C@@](O)(C(=O)NCCN(C)C)[C@H](O)[C@]5(CC)C=CCN6CC[C@]43[C@@H]65)C2)C1 |  |  | 0 |  |  |  |  |  | 0 | 51 | 0 |  |  |  |
|  | CC[C@]1(O)C[C@H]2CN(CCc3c([nH]c4ccccc34)[C@@](C(=O)OC)(c3cc4c(cc3OC)N(C)[C@H]3[C@@](O)(C(=O)NCC#N)[C@H](O)[C@]5(CC)C=CCN6CC[C@]43[C@@H]65)C2)C1.O=S(=O)(O)O |  |  | 76 | 0 |  | 0 |  |  |  |  |  |  | Toxic | 26 |
